# Most compounds without a hit are left out; they make up all but 2.3% or so of the library.
# CFTR F508del cor = CFTR F508del correction in bronchial cells; actives 0.36% (n = 350,000); activity (quench increase), % at 7.58 µM; CFBE cells, YFP halide quenching; stimulated with forskolin plus potentiator P3; % fluorescence drop versus neutral controls;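 active = mean added fluorescence quench of at least 8% versus neutral control, with both replicates also reaching 8%; inconclusive = only one of the mean or replicate conditions met; inactive = mean below 8% and not both replicates reaching 8%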;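 note: cells transiently co-express mutant CFTR-F508del with the halide-sensitive YFP; corrector assay measuring rescue of mutant channel to the surface after 24 h compound exposure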
# EWS-Fli inh = EWS/Fli transcriptional activity inhibition; inhibition, % at 12.6 µM; actives 0.67% (n = 350,000); AID 651661; A673 NR0B1-luciferase reporter, viability-normalised;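 active = mean inhibition of at least 50% after viability correction, with every replicate also passing that limit; inconclusive = mean reaches 50% but only one of two replicates passes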;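 note: firefly luciferase signal divided by Alamar Blue viability fluorescence both relative to DMSO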
# PAX8 inh HTS = lowers PAX8-driven luciferase in RMG-I cells. RMG-I TPO-luciferase reporter, SteadyGlo, 24 h. inhibition, % at 12.6 µM. actives 1.2% (n = 360,000);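 active = mean replicate inhibition at least 60% with every replicate also reaching 60%; inconclusive = only one of the two criteria is met; inactive = mean below 60% and not all replicates reaching 60%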;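 note: luciferase light reporting Pax8 driven TPO promoter activity; plate controls were median of neutral control wells for no effect and mitoxantrone controls for full effect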
# FN deposit inh = fibronectin deposition inhibition. AID 743247. inhibition, % at 12.6 µM. AH1F fibroblasts, Alexa488-fibronectin deposition fluorescence, overnight. actives 0.086% (n = 350,000);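 active = mean inhibition across replicates of 30% or more, regardless of how many single replicates reach that level; inconclusive = mean under 30% yet at least half of replicates reach 30%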;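 note: positive control wells lacked labelled fibronectin entirely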
#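 Material: AH1F fibroblast monolayer depositing Alexa488-labelled fibronectin into matrix | Input: 10000 AH1F cells/well | Medium: DMEM plus 2% serum, read in PBS | Reagent: Alexa488-fibronectin, 24 nM final in well | Compound dosing: One dose per compound, pinned | Schedule: 1 h adhesion, overnight exposure | Measured by: Fluorescence at 485 nm excitation, 525 nm emission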
# Env fusion inh = inhibitors of HIV Env-mediated cell fusion | HeLa-JRFL Env/CEM21 cell fusion, luciferase | inhibition, % at 12.3 µM | actives 1.1% (n = 360,000) | AID 651610;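 active = mean replicate inhibition score of at least 50 and every replicate individually at or above 50; inconclusive = only one of the two criteria met; inactive = mean below 50 and not all replicates reaching 50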;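 note: 0% = plate neutral controls and 100% = maraviroc near 300 nM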
# PGC1a acetyl inh = lowers PGC1a acetylation signal in U2OS cells | AID 651687 | actives 0.17% (n = 350,000) | AlphaScreen anti-acetyl-lysine; with virally co-expressed GCN5 acetyltransferase | inhibition, % at 15.6 µM;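 active = every replicate shows inhibition of at least 40%; inconclusive = mean inhibition at least 40% but some replicate below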;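 note: 0% = neutral control wells and 100% = positive control wells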
# The depositor's hits bear a star; ? = inconclusive; / = not tested or not shown; + = active, no number; [ ] = remark or other dose.
SMILES,CFTR F508del cor,EWS-Fli inh,PAX8 inh HTS,FN deposit inh,Env fusion inh,PGC1a acetyl inh
COC(=O)C1=C(C)NC(C)=C(C(=O)OC)C1C(=O)OCC(=O)NC1CCCCC1C (stereo unspecified),0.3,-8.0,1.2,4.8,68.2*,1.6
CCN(CCCNC(=O)CC(C(=O)N1CCc2ccccc21)n1ccnc1)c1cccc(C)c1 (stereo unspecified),/,/,/,9.3,57.1*,0.8
O=C(N/N=C/c1ccc([N+](=O)[O-])o1)c1ccncc1,2.2,22.3,-29.6,-8.5,-7.7,-10.8
C[C@@H]1CN([C@H](C)CO)C(=O)c2cc(NC(=O)Cc3ccccc3)ccc2O[C@@H](C)CCCCO[C@@H]1CN(C)C(=O)Nc1cccc2ccccc12,-1.5,-8.3,63.5*,/,-60.1[16.7 µM],4.1
C[C@H](CO)N1C[C@H](C)[C@H](CN(C)Cc2ccc(Cl)c(Cl)c2)Oc2ccc(NC(=O)C3CCCCC3)cc2CC1=O,10.0*,1.4,8.3,5.1,-7.1[16.7 µM],-11.9
CCCC#Cc1ccc2c(c1)O[C@H](CN(C)Cc1cccnc1)[C@H](C)CN([C@@H](C)CO)S2(=O)=O,/,10.4,5.9,7.1,-16.5[16.7 µM],-6.0
CCOc1ccc(N2C(=O)CC(Cc3ccc(Br)cc3)C2=O)cc1 (stereo unspecified),3.1,8.5,6.0,6.3,8.8,70.9*
C=CC[C@H](CC(=O)N[C@H](CO)Cc1ccccc1)C(=O)N[C@H](COC(=O)[C@@H](CC=C)Cc1ccc(F)cc1)Cc1c[nH]c2ccccc12,/,/,/,/,/,7.1
O=C(C[C@H]1C=C[C@H](NC(=O)C2CCC2)[C@H](CO)O1)NCc1ccncc1,0.2,-7.0,-11.9,-7.1,-2.2[16.7 µM],2.6
CN1c2ccc(C#Cc3cccnc3)cc2[C@H]2[C@H](CCN2S(=O)(=O)c2ccc(F)cc2)[C@H]1CO,-0.2,22.2,8.7,1.9,/,-9.4
COc1ccc2c3c(n(C)c2c1)[C@@H](CO)N(C(=O)Nc1ccc(F)cc1)CC31CCN(C(=O)CN2CCOCC2)CC1,-0.4,-3.4,/,/,-37.3[16.7 µM],/
COc1cc(OC)cc(C2=Cc3ccccc3C(CC(C)=O)N2c2ccc(-c3cccs3)cc2)c1 (stereo unspecified),-0.4,2.9,69.7*,/,17.1,/
Cc1cc(N=O)c(C)cc1O,-5.4,2.0,/,/,/,-17.6
CCCCCC(=O)Nc1cccc(C2=NOC3(C2)C[C@@H](C(N)=O)N(C(=O)Cc2ccc([N+](=O)[O-])cc2)C3)c1 (stereo partly specified),4.2,4.0,17.2,4.1,16.8,2.1
CC(C)C[C@H](NC(=O)c1nc[nH]c1C(=O)N[C@@H](CCCCNC(=O)OC(C)(C)C)C(=O)OC(C)(C)C)C(=O)OCc1ccccc1,6.2,17.2,82.1*,10.9,-42.6,-18.3
COc1ccc2c3c([nH]c2c1)[C@H](CO)N(C(=O)C1CCCC1)CC31CCN(Cc2cccc(F)c2)CC1,6.3,35.6,/,/,/,-14.9
O=C(NCC[C@H]1CC[C@H](NC(=O)C2CCOCC2)[C@@H](CO)O1)Nc1ccc(Cl)cc1,0.9,-4.6,4.5,/,-2.1[16.7 µM],-6.5
COCCn1c(C)cc(C(=O)CSc2nnnn2C2CCCC2)c1C,-0.6,81.8*,38.6,-3.3,60.3*,/
C[C@@H]1CN([C@H](C)CO)S(=O)(=O)c2ccc(C#CC3CC3)cc2O[C@H]1CN(C)C(=O)C1CCC1,1.2,18.4,/,/,12.9[16.7 µM],-6.0
CC(C)C[C@H](NC(=O)c1[nH]cnc1C(=O)N[C@@H](Cc1ccccc1)C(=O)OC(C)(C)C)C(=O)OC(C)(C)C,-1.3,11.3,68.1*,-9.6,-14.7,9.8
COc1ccc(NS(=O)(=O)c2cc(NC(=O)c3ccc(=O)[nH]n3)ccc2C)cc1,-1.1,56.2*,26.1,8.0,10.3,-12.8
O=C(C1CCC1)N1CC[C@@H]2[C@H](CO)Nc3ccc(-c4cccc(F)c4)cc3[C@@H]21,0.9,-6.3,-22.2,-6.6,/,-9.1
CC(C)(C)c1ccc(S(=O)(=O)NCc2ccc(C(=O)NCc3ccccn3)cc2)cc1,/,-1.2,4.1,0.0,31.7,/
CCc1nc2ccc(C)cc2c(C(=O)Oc2cccc3cccnc23)c1C,/,/,/,14.1,-27.8,/
O=C(C1CC1)N1CCCCN2[C@H](C1)[C@@H](c1ccc(C#CC3(O)CCCC3)cc1)[C@@H]2CO,-0.2,2.2,1.8,/,/,-7.2
SMILES,CFTR F508del cor,EWS-Fli inh,PAX8 inh HTS,FN deposit inh,Env fusion inh,PGC1a acetyl inh
O=C(Nc1ccc(F)cc1)Nc1ccc2c(c1)[C@@H]1C[C@@H](CC(=O)N3CCCCC3)O[C@H](CO)[C@@H]1O2,-3.4,6.8,-5.4,-10.9,0.8[16.7 µM],-4.4
C[C@@H]1CN([C@@H](C)CO)C(=O)c2cc(NC(=O)Nc3ccc(C(F)(F)F)cc3)ccc2O[C@@H](C)CCCCO[C@@H]1CN(C)Cc1ccc2c(c1)OCO2,5.3,0.3,101.0*,-16.4,18.1[16.7 µM],-6.8
O=C1CC(c2ccc(O)cc2)Oc2cc(O)cc(O)c21 (stereo unspecified),-1.6,-3.4,-35.6,2.1,-5.2,-2.0
C/C(=N\NC(=O)COc1ccccc1-c1ccccc1)c1cccnc1,-1.9,0.3,14.4,-3.1,6.0,/
CCOC(=O)c1ccccc1NC(=O)Cn1c(-c2nonc2N)nc2ccccc21,/,/,/,+,-8.4,-17.5
COc1ccc2c3c([nH]c2c1)[C@H](CO)N(C(=O)CC1CC1)CC31CN(C(=O)CC2CC2)C1,1.7,3.2,/,/,/,-4.3
CC(C)Oc1cc(NC(=O)CSCC(=O)Nc2cccc(C(F)(F)F)c2)c(Cl)cc1Cl,/,/,/,/,61.8*,-31.9
O=C(Nc1nc(-c2ccccn2)cs1)c1ccc([N+](=O)[O-])o1,-3.1,0.2,79.8*,15.2,-46.0,-11.1
CC1CCN(S(=O)(=O)c2ccc(NC(=O)c3ccncc3)cc2)CC1,-0.7,32.2,16.9,/,28.2,5.3
Cc1cccc(OCC(=O)N/N=C/c2cccn2C)c1,0.9,-5.2,-12.9,3.6,62.3*,9.0
Cc1cccc(S(=O)(=O)N2CC[C@H]3[C@@H](CO)N(C)c4ccc(-c5ccc(C#N)cc5)cc4[C@H]32)c1,2.7,1.1,-22.3,4.4,/,-4.2
CN(C)c1ccc(CNC(=O)C2(C)Cc3c(-c4ccc(N(C)C)cc4)ccnc3O2)cc1 (stereo unspecified),1.0,-7.1,-11.6,2.9,-21.7,/
CCNC(=O)Oc1ccc(-c2csnn2)cc1,0.7,-1.6,-15.3,-6.8,8.8,3.9
C[C@@H]1CCCCO[C@H](CN(C)Cc2ccc(C(=O)O)cc2)[C@H](C)CN([C@H](C)CO)C(=O)c2cc(NC(=O)CCC(F)(F)F)ccc2O1,-0.8,-12.6,/,/,-7.6[16.7 µM],6.7
Nc1c(C(=O)Nc2cccc(C(=O)O)c2)sc2nc3c(cc12)CCCC3,-0.7,85.3*,84.8*,-3.1,34.9,0.8
O=C1NCCN(Cc2cccc(Oc3ccccc3)c2)C1CC(=O)N1CCCCC1 (stereo unspecified),-0.1,7.8,3.1,2.1,71.7*,/
